Measurements published in article PMC7452071 (Acta Pharmaceutica Sinica. B, 2019).
Read-outs that look alike come from different tables or passages of the source.

Assays:
TOP1 = TOP1 (Bos taurus, UniProt F1MN93); assay: TOP1-mediated pBR322 DNA relaxation assay; assay type: biochemical; conditions: 100 μmol/L
γH2AX in HCT116 cells = assay: Western blot for γH2AX; assay type: cell-based, human; conditions: 0.5 and 5 μmol/L, 24 h
In short: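 HCT116 seeded at 35 × 10^4 cells/well, treated 24 h with test compound or vehicle. Cells washed in cold PBS, lysed 30 min on ice in RIPA with protease and phosphatase inhibitors, protein quantified by BCA. 30 μg resolved by SDS-PAGE, transferred to PVDF, blocked 2 h in 5% BSA, primary antibody overnight at 4 °C, secondary 1.5 h, infrared imaging.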

MCF-7 (breast cancer) = assay: In vitro cell viability assay; assay type: cell-based; conditions: Homo sapiens, MCF7, 48 h, read-out: IC50 MCF-7
TOP2α = TOP2α (Homo sapiens, UniProt P11388); assay: TOP2-mediated pBR322 DNA relaxation assay; assay type: biochemical
Sequence of TOP2α (P11388 whole entry): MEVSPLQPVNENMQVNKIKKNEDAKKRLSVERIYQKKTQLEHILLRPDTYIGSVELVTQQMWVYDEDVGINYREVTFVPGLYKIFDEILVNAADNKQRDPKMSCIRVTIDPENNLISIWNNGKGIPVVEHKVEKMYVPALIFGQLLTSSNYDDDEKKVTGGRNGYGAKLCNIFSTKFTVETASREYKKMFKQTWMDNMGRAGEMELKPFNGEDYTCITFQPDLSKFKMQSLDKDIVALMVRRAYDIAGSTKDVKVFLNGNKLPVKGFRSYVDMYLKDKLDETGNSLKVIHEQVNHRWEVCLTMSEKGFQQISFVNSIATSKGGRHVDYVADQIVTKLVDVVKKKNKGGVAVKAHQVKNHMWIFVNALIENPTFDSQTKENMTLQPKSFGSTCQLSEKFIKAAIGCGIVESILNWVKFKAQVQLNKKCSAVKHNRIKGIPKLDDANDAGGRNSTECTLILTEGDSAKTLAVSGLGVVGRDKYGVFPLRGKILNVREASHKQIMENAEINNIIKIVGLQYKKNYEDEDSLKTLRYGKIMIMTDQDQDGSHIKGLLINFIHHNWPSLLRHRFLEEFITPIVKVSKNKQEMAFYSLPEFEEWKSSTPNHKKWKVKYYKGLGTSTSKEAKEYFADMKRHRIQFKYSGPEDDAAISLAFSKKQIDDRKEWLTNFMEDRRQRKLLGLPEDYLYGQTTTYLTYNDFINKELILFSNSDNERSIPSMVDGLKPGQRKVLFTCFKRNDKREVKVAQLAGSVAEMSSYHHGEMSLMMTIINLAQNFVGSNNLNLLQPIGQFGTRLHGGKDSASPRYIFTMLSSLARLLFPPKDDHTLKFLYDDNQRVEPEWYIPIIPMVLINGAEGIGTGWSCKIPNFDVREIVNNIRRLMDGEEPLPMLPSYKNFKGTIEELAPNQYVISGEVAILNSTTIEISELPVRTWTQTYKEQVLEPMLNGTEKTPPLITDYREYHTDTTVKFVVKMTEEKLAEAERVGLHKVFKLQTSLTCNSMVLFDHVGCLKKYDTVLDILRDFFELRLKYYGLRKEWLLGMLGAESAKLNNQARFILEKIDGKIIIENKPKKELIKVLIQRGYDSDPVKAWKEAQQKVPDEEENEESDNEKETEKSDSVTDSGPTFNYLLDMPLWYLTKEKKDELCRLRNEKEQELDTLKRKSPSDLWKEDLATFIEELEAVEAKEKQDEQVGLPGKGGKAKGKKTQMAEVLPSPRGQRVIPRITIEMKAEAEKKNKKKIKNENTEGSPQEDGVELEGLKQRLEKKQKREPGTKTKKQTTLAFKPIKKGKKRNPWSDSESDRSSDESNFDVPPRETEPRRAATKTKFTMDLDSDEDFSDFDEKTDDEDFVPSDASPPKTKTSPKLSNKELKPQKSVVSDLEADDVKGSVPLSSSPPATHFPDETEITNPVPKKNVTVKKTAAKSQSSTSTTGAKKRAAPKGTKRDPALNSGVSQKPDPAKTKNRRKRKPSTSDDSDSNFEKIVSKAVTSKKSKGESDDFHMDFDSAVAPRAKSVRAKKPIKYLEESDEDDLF

[1] = molecular target: human recombinant HDAC1 enzyme (Homo sapiens, UniProt Q13547); assay: HDACs activity assay, HDAC1; assay type: biochemical
Sequence of human recombinant HDAC1 enzyme (Q13547 whole entry): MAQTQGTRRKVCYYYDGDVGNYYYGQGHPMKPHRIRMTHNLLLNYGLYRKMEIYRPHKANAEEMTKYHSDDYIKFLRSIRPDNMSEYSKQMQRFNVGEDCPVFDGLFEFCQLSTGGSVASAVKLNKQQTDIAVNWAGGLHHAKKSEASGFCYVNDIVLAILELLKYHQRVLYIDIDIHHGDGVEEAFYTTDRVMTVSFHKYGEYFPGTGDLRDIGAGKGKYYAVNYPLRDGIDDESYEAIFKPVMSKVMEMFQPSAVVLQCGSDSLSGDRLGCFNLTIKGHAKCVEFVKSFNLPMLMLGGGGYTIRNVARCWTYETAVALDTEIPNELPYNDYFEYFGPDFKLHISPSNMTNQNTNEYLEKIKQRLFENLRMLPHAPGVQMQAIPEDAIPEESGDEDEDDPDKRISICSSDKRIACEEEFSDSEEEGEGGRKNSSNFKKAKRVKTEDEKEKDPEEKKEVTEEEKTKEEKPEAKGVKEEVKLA

[2] = system: HCT116, MCF-7 and A549 cell lines; assay: In vitro cell viability assay; assay type: cell-based; conditions: Homo sapiens, read-out: IC50 range against the three tested cell lines
In short: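 Cells were grown in 10% FBS at 37 °C, 5% CO2, seeded in DMEM and held 24 h to 60%–70% confluency. They were then exposed to graded test compound concentrations or vehicle for 48 h. 10% CCK8 was added for 1–4 h at 37 °C and absorbance read at 450. IC50 was computed by the Logit method; three experiments.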

HCT116 (colon cancer) = assay: In vitro cell viability assay; assay type: cell-based; conditions: Homo sapiens
A549 (lung cancer) = assay: In vitro cell viability assay; assay type: cell-based; conditions: Homo sapiens, A549, 48 h, read-out: IC50 A549
[3] = system: hematological cell lines (HL60, K562 and HEL); assay: Antiproliferative activity, hematological cell lines together; assay type: cell-based; conditions: read-out: IC50 range toward hematological cell lines
HCT116 xenograft = assay: In vivo tumor growth inhibition assay against HCT116 xenograft; conditions: bid
[4] = In vitro metabolic stability in mice liver microsomes; assay type: in vitro ADME; conditions: female, ICR, mouse, liver microsomes, pH 7.4
[5] = HCT-116, 48 h, read-out: IC50 HCT116

Sequence of TOP1 (F1MN93 1-767): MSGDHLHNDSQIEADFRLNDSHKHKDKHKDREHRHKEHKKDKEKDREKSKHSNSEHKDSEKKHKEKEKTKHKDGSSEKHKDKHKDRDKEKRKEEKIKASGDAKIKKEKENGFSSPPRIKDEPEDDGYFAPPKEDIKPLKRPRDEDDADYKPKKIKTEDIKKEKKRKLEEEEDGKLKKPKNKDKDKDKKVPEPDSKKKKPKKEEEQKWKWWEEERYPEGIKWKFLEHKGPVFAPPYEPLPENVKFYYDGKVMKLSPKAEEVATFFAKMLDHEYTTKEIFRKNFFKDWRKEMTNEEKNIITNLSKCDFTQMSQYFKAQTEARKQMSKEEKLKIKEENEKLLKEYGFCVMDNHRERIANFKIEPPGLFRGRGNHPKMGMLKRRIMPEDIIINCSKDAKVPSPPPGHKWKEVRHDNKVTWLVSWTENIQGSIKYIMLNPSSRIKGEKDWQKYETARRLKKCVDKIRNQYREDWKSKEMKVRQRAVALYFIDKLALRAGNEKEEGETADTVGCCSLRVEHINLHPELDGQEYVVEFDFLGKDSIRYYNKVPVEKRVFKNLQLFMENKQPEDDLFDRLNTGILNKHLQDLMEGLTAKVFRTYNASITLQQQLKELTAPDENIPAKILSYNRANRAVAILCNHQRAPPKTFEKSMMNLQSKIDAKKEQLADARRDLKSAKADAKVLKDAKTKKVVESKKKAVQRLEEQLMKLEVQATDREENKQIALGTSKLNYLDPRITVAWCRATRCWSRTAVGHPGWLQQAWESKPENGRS

| IC50 (MCF-7 (breast cancer)) [µM] | TOP2 inhibitory activity (relaxation assay) (TOP2α; 100 μmol/L) | IC50 [1] [µM] | IC50 (HCT116 (colon cancer); [5]) [µM] | IC50 (A549 (lung cancer)) [µM] | Compound | other results |
| --- | --- | --- | --- | --- | --- | --- |
|  |  |  |  |  | CC[C@@]1(O)C(=O)OCc2c1cc1n(c2=O)Cc2cc3ccccc3nc2-1 [CPT, Camptothecin] | TOP1 relaxation activity (supercoiled DNA band) (TOP1): obviously supercoiled DNA accumulation |
|  |  |  |  |  | O=C(CCCCCCC(=O)Nc1ccccc1)NO [Compound 1, vorinostat] | Expression of γH2AX (γH2AX in HCT116 cells): no increase |
| 15 ± 2.5 | inactive | 0.027 ± 0.0023 | 7.2 ± 0.52 | 27 ± 2.1 | CN1c2ccccc2C(=O)N2[C@H](C(=O)NCCCCCCC(=O)NO)Cc3c([nH]c4ccccc34)[C@@H]12 [Compound 20a, (7S,13bS)-N-(7-(Hydroxyamino)-7-oxoheptyl)-14-methyl-5-oxo-5,7,8,13,13b,14-hexahydroindolo[2′,3′:3,4]pyrido[2,1-b]quinazoline-7-carboxamide] | IC50 [2]: 7.2 to 27 µM |
| > 50 | inactive | 0.053 ± 0.0045 | 11 ± 1.3 | > 50 | CN1c2ccccc2C(=O)N2[C@H](C(=O)NCCCCCC(=O)NO)Cc3c([nH]c4ccccc34)[C@@H]12 [Compound 20b, (7S,13bS)-N-(6-(Hydroxyamino)-6-oxohexyl)-14-methyl-5-oxo-5,7,8,13,13b,14-hexahydroindolo[2′,3′:3,4]pyrido[2,1-b]quinazoline-7-carboxamide] |  |
| 3 ± 0.25 | remarkable TOP2 inhibitory activities | 0.089 ± 0.0062 | 0.63 ± 0.52 | 10 ± 1.2 | CN1c2ccccc2C(=O)N2[C@H](C(=O)Nc3ccc(/C=C/C(=O)NO)cc3)Cc3c([nH]c4ccccc34)[C@@H]12 [Compound 25a, (7S,13bS)-N-(4-((E)-3-(Hydroxyamino)-3-oxoprop-1-en-1-yl)phenyl)-14-methyl-5-oxo-5,7,8,13,13b,14-hexahydroindolo[2′,3′:3,4]pyrido[2,1-b]quinazoline-7-carboxamide] | TOP2 inhibitory activity (relaxation assay) (TOP2α; 50 μmol/L): remarkable TOP2 inhibitory activities; IC50 [3]: 0.34 to 1 µM; Tumor growth inhibition (TGI) (HCT116 xenograft; 20 mg/kg, i.p., 14 consecutive days): 2.2%; half-life at 1 μmol/L [4]: 9.86 min |
| 2.2 ± 0.18 | remarkable TOP2 inhibitory activities | 0.031 ± 0.0023 | 0.52 ± 0.36 | 15 ± 1.4 | CN1c2ccccc2C(=O)N2[C@H](C(=O)Nc3cccc(/C=C/C(=O)NO)c3)Cc3c([nH]c4ccccc34)[C@@H]12 [Compound 25b, (7S,13bS)-N-(3-((E)-3-(Hydroxyamino)-3-oxoprop-1-en-1-yl)phenyl)-14-methyl-5-oxo-5,7,8,13,13b,14-hexahydroindolo[2′,3′:3,4]pyrido[2,1-b]quinazoline-7-carboxamide] | TOP2 inhibitory activity (relaxation assay) (TOP2α; 50 μmol/L): remarkable TOP2 inhibitory activities |
| > 50 |  | 0.18 ± 0.02 | 2.4 ± 0.22 | 7.9 ± 0.68 | CN1c2ccc(F)cc2C(=O)N2[C@H](C(=O)Nc3ccc(C(=O)Nc4ccccc4N)cc3)Cc3c([nH]c4ccccc34)[C@@H]12 [Compound 30b, (7S,13bS)-N-(4-((2-Aminophenyl)carbamoyl)phenyl)-3-fluoro-14-methyl-5-oxo-5,7,8,13,13b,14-hexahydroindolo[2′,3′:3,4]pyrido[2,1-b]quinazoline-7-carboxamide] | IC50 (HCT116 (colon cancer); HCT-116, read-out: IC50 HCT116): 3.6 µM |
| 13 ± 1.4 | remarkable TOP2 inhibitory activities | 0.26 ± 0.024 | 2.2 ± 0.18 | 11 ± 1.2 | CN1c2ccccc2C(=O)N2[C@H](C(=O)Nc3ccc(C(=O)NO)cc3)Cc3c([nH]c4ccccc34)[C@@H]12 [Compound 32, (7S,13bS)-N-(4-(Hydroxycarbamoyl)phenyl)-14-methyl-5-oxo-5,7,8,13,13b,14-hexahydroindolo[2′,3':3,4]pyrido[2,1-b]quinazoline-7-carboxamide] | TOP2 inhibitory activity (relaxation assay) (TOP2α; 50 μmol/L): remarkable TOP2 inhibitory activities |
| 1.6 ± 0.14 |  | 0.018 ± 0.0016 | 0.53 ± 0.45 | 2.8 ± 0.22 | CN1c2ccccc2C(=O)N2[C@@H](C(=O)Nc3ccc(/C=C/C(=O)NO)cc3)Cc3c([nH]c4ccccc34)[C@H]12 [ent-25a, (7R,13bR)-N-(4-((E)-3-(Hydroxyamino)-3-oxoprop-1-en-1-yl)phenyl)-14-methyl-5-oxo-5,7,8,13,13b,14-hexahydroindolo[2′,3′:3,4]pyrido[2,1-b]quinazoline-7-carboxamide] |  |
| 12 ± 1.5 |  | 0.01 ± 0.0006 | 3.1 ± 0.28 | 20 ± 2.4 | CN1c2ccccc2C(=O)N2[C@@H](C(=O)Nc3cccc(/C=C/C(=O)NO)c3)Cc3c([nH]c4ccccc34)[C@H]12 [ent-25b, (7R,13bR)-N-(3-((E)-3-(Hydroxyamino)-3-oxoprop-1-en-1-yl)phenyl)-14-methyl-5-oxo-5,7,8,13,13b,14-hexahydroindolo[2′,3′:3,4]pyrido[2,1-b]quinazoline-7-carboxamide] |  |
| 17 ± 1.8 |  | 0.022 ± 0.0021 | 2.9 ± 2 | 5.4 ± 0.48 | CN1c2ccccc2C(=O)N2[C@@H](C(=O)Nc3ccc(C(=O)Nc4ccccc4N)cc3)Cc3c([nH]c4ccccc34)[C@H]12 [ent-30a, (7R,13bR)-N-(4-((2-Aminophenyl)carbamoyl)phenyl)-14-methyl-5-oxo-5,7,8,13,13b,14-hexahydroindolo[2′,3′:3,4]pyrido[2,1-b]quinazoline-7-carboxamide] |  |
| 5.3 ± 0.5 |  | 0.01 ± 0.0008 | 1.6 ± 0.13 | 12 ± 1.5 | CN1c2ccccc2C(=O)N2[C@@H](C(=O)Nc3ccc(C(=O)NO)cc3)Cc3c([nH]c4ccccc34)[C@H]12 [ent-32, (7R,13bR)-N-(4-(Hydroxycarbamoyl)phenyl)-14-methyl-5-oxo-5,7,8,13,13b,14-hexahydroindolo[2′,3′:3,4]pyrido[2,1-b]quinazoline-7-carboxamide] |  |
|  |  |  |  |  | Evodiamine [Compound 6, reference compound] | Expression of γH2AX (γH2AX in HCT116 cells): no increase; Tumor growth inhibition (TGI) (HCT116 xenograft; 150 mg/kg, p.o., 21 days (dose of the combination not given)): 45.53% |
